In brackets after ≈: the same amount, converted by molar mass.
Test system: not listed separately
Test: Aqueous solubility of the compound in PBS at pH 7.4
Type: physicochemical
Settings: not given
Method in brief: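 Solubility measured in PBS at pH 7.4.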

`Cc1ccccc1C#Cc1ccc(CCC(=O)O)cc1` showed a solubility of 174 µM (≈ 46 µg/mL).

Test system: not listed separately
Test: Octanol-phosphate buffer partition coefficient, log D of the compound at pH 7.4 by HPLC analysis
Type: physicochemical
Settings: not given

Work on `Cc1ccccc1C#Cc1ccc(CCC(=O)O)cc1` yielded a logD of 2.34.

Test system: not listed separately
Test: Chemical stability of the compound in PBS at 37 degC for 12 days
Type: physicochemical
Settings: read-out: Stability
Method in brief: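 Stability followed in PBS at 37 °C over 12 days.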

Compound `Cc1ccccc1C#Cc1ccc(CCC(=O)O)cc1` has a remaining at 288 h of 99.9%.

Test system: not listed separately
Test: Plasma protein binding in human
Type: ADME, cell-free
Settings: read-out: PPB (converted)

In the case of `Cc1ccccc1C#Cc1ccc(CCC(=O)O)cc1`, the fraction unbound is reported as 0.023.

Test system: Liver
Test: Metabolic stability in human liver S9 fraction
Type: ADME, subcellular
Settings: not given

`Cc1ccccc1C#Cc1ccc(CCC(=O)O)cc1` gave a Stability of 26%.

Biological target: T1, CYP1A2 (Homo sapiens, UniProt P05177)
T1 sequence (P05177 whole entry): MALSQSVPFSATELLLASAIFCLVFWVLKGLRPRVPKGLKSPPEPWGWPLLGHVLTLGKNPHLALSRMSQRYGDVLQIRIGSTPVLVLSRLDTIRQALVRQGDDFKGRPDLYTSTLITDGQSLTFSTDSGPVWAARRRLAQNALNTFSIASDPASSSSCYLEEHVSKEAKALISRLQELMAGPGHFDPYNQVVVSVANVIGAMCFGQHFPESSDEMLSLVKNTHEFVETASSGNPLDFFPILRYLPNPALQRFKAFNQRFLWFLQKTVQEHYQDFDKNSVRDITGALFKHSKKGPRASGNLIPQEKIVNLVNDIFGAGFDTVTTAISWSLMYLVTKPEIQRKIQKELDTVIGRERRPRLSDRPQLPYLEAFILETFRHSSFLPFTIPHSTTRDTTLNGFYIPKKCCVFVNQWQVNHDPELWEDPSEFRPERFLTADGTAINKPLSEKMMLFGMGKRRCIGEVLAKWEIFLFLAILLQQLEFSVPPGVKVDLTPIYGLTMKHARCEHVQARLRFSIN
Test: Inhibition of CYP1A2 at 10 uM
Type: ADME
Settings: not given

For `Cc1ccccc1C#Cc1ccc(CCC(=O)O)cc1`, the inhibition at 10 µM was -8%.

Biological target: CYP2C9 (Homo sapiens, UniProt P11712)
Test: Inhibition of CYP2C9 at 10 uM
Type: ADME
Settings: not given

CYP2C9, sequence (P11712 whole entry): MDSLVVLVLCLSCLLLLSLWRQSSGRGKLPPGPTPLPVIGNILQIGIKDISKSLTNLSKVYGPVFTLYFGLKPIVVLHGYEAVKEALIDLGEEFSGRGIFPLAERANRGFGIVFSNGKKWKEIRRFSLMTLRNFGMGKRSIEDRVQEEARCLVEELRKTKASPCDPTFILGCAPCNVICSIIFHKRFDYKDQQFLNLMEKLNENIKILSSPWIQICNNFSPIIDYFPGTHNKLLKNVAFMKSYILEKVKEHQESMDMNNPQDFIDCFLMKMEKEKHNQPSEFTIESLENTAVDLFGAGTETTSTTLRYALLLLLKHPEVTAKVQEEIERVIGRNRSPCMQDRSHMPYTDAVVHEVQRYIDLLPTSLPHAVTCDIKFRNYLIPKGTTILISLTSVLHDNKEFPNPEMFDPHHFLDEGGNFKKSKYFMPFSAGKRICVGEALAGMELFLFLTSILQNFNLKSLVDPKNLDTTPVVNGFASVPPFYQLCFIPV

Compound `Cc1ccccc1C#Cc1ccc(CCC(=O)O)cc1` has an inhibition at 10 µM of -25%.

Biological target: CYP2C19 (Homo sapiens, UniProt P33261)
Test: Inhibition of CYP2C19 at 10 uM
Type: ADME
Settings: not given

CYP2C19, sequence (P33261 whole entry): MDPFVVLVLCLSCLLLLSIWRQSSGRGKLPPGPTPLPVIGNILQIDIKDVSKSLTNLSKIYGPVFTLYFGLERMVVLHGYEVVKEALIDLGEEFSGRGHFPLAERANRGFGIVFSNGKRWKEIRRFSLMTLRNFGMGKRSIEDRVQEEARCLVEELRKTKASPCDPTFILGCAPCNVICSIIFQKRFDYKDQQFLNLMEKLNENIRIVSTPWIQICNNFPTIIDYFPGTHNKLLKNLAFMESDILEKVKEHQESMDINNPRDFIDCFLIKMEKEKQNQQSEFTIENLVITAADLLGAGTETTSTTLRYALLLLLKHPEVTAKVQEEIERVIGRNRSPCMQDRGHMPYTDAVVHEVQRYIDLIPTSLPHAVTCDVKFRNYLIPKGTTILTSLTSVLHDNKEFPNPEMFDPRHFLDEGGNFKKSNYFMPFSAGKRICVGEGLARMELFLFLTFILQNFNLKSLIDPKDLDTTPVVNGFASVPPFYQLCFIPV

Compound `Cc1ccccc1C#Cc1ccc(CCC(=O)O)cc1` has an inhibition at 10 µM of -1%.

Biological target: CYP2D6 (Homo sapiens, UniProt P10635)
Test: Inhibition of CYP2D6 at 10 uM
Type: ADME
Settings: not given

CYP2D6, sequence (P10635 whole entry): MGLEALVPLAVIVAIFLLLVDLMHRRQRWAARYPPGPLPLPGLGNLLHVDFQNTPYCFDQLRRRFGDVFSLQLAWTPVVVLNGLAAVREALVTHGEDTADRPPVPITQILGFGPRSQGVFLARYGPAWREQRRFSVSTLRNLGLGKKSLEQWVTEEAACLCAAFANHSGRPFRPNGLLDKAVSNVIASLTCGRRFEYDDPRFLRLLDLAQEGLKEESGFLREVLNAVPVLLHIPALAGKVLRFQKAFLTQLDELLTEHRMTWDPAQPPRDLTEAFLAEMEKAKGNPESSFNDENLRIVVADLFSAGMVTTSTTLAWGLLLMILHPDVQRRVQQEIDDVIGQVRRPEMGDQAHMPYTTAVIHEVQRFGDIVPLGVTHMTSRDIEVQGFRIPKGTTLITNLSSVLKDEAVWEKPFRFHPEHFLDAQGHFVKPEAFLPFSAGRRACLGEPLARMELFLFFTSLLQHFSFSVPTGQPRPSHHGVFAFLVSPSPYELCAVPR

With `Cc1ccccc1C#Cc1ccc(CCC(=O)O)cc1` the inhibition at 10 µM was 0%.

Biological target: CYP3A4 (Homo sapiens, UniProt P08684)
Test: Inhibition of CYP3A4 at 10 uM
Type: ADME
Settings: not given

CYP3A4, sequence (P08684 whole entry): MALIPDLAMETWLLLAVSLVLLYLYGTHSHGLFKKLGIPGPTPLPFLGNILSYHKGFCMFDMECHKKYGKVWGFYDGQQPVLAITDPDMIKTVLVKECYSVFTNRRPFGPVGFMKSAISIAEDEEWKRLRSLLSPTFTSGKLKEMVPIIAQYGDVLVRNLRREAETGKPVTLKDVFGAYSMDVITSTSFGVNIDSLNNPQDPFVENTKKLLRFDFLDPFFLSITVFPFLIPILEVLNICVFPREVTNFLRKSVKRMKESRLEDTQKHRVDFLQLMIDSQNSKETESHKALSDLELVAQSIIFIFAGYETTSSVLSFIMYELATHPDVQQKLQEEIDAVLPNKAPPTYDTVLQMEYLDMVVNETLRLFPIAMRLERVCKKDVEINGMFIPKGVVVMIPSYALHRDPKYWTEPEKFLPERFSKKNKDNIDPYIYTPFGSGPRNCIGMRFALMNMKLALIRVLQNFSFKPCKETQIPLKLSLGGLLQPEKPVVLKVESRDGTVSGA

Compound `Cc1ccccc1C#Cc1ccc(CCC(=O)O)cc1` has an inhibition at 10 µM of -4%.

Test system: not listed separately
Test: Inhibition of P-glycoprotein at 100 uM
Settings: not given
Method in brief: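 P-glycoprotein inhibition tested at 100 μM compound.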

For `Cc1ccccc1C#Cc1ccc(CCC(=O)O)cc1`, the inhibition was 6.6%.

Test system: not listed separately
Test: Apparent permeability from apical to basolateral side of human Caco2/TC7 cells
Type: ADME, cell-based
Settings: Caco-2
Method in brief: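 Caco-2 TC7 monolayers, apical to basolateral transport at pH 6.5 apical/7.4 basolateral.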

Compound `Cc1ccccc1C#Cc1ccc(CCC(=O)O)cc1` has a Papp A→B of 87 ×10⁻⁶ cm/s.

Test system: not listed separately
Test: Apparent permeability across methotrexate treated human HT-29 cells
Type: ADME, cell-based
Settings: not given
Method in brief: (§1)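 HT29-MTX mucus-producing cells, passage 32, grown 23 days (TEER > 750 Ω cm²). Compound at 100 μM (10 mM DMSO stock diluted 1:100 in buffer). […] Non-permeated drug measured for recovery. Monolayer integrity checked by 20 μM carboxyfluorescein after 1 h and TEER.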

In the case of `CC(C(=O)O)c1cccc(C(=O)c2ccccc2)c1` (centres undefined) [KETOPROFEN], the Papp is reported as 15.1 ×10⁻⁶ cm/s.

Test system: not listed separately
Test: Permeability across methotrexate treated human HT-29 cells assessed as compound recovery
Type: ADME, cell-based
Settings: read-out: Activity
Method in brief: as §1

In the case of `CC(C(=O)O)c1cccc(C(=O)c2ccccc2)c1` (centres undefined) [KETOPROFEN], the recovery is reported as 80%.

Test system: not listed separately
Test: Octanol-water partition coefficient, log D of the compound at pH 7.4 by HPLC analysis
Type: physicochemical
Settings: not given
Method in brief: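 Distribution between n-octanol and water (PBS), pH 7.4, determined experimentally.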

Compound `Cc1ccccc1C#Cc1ccc(CCC(=O)O)cc1` has a logD of 2.34.

Biological target: T2, Free fatty acid receptor 1 (Homo sapiens, UniProt O14842)
Test: Agonist activity at human FFA1 receptor expressed in human 1321N1 cells assessed as calcium mobilization by fluorescence spectrophotometry
Type: functional, cell-based
Settings: not given

T2 sequence (O14842 whole entry): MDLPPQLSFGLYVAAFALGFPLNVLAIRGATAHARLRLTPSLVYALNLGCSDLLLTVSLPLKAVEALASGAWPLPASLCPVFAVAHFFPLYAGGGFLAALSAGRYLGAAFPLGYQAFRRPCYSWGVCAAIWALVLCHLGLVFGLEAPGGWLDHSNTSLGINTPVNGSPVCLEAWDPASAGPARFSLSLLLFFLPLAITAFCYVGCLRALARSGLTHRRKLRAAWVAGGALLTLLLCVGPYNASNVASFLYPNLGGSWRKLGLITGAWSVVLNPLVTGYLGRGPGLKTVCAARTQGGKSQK

Compared with `Cc1ccsc1C#Cc1ccc(CCC(=O)O)cc1`, `O=C(O)CCc1ccc(C#Cc2cccs2)cc1` is 3.3-fold higher in EC50: 75.9 nM for the first, 251 nM for the second. The first is the more potent here.

Compared with `O=C(O)CCc1ccc(C#Cc2ccccn2)cc1`, `O=C(O)CCc1ccc(C#Cc2cccnc2Cl)cc1` is 22-fold lower in EC50: 13200 nM for the first, 603 nM for the second. The second is the more potent here.

Compared with `O=C(O)CCc1ccc(C#Cc2ccnc(-c3ccccc3)c2)cc1`, `Cc1ccccc1-c1cc(C#Cc2ccc(CCC(=O)O)cc2)ccn1` is 5.8-fold higher in EC50: 186 nM for the first, 1070 nM for the second. The first is the more potent here.

Going from `O=C(O)CCc1ccc(C#Cc2ccnc(F)c2)cc1` to `O=C(O)CCc1ccc(C#Cc2ccnc(Cl)c2)cc1`, the EC50 falls from 513 nM to 295 nM (1.7-fold).

`COc1nccc(C#Cc2ccc(CCC(=O)O)cc2)n1` and `O=C(O)CCc1ccc(C#Cc2ccnc(Cl)n2)cc1` are within 1.5-fold of each other in EC50: 9550 nM for the first, 9120 nM for the second.

`O=C(O)CCc1ccc(C#Cc2ccnc(Oc3ccccc3)c2)cc1` and `COc1cc(C#Cc2ccc(CCC(=O)O)cc2)ccn1` are within 1.5-fold of each other in EC50: 479 nM for the first, 525 nM for the second.

Compared with `Cc1cc(C#Cc2ccc(CCC(=O)O)cc2)nc(Cl)n1`, `Cc1cnc(Cl)nc1C#Cc1ccc(CCC(=O)O)cc1` is 1.6-fold higher in EC50: 2750 nM for the first, 4270 nM for the second.

Compared with `Cc1c(C#Cc2ccc(CCC(=O)O)cc2)cc(Cl)nc1Cl`, `Cc1c(C#Cc2ccc(CCC(=O)O)cc2)ccnc1Cl` is 3.1-fold higher in EC50: 43.7 nM for the first, 135 nM for the second. The first is the more potent here.

Compared with `O=C(O)CCc1ccc(C#Cc2ccnc3cc(Cl)ccc23)cc1`, `O=C(O)CCc1ccc(C#Cc2ccnc(Cl)c2Cc2ccccc2)cc1` is 10-fold higher in EC50: 79.4 nM for the first, 794 nM for the second.

Compared with `Cc1ccccc1C#Cc1ccc(CCC(=O)O)cc1`, `Cc1cccc(C#Cc2ccc(CCC(=O)O)cc2)n1` is 140-fold higher in EC50: 45.7 nM for the first, 6170 nM for the second. The first is the more potent here.

First: Cc1cnc(F)c(C#Cc2ccc(CCC(=O)O)cc2)c1
Second: Cc1cnc(F)cc1C#Cc1ccc(CCC(=O)O)cc1
The EC50 of the first is 3.7-fold higher: 661 nM for the first, 178 nM for the second.

`O=C(O)CCc1ccc(C#Cc2ccncc2)cc1` and `O=C(O)CCc1ccc(C#Cc2cccnc2)cc1` are within 1.5-fold of each other in EC50: 4070 nM for the first, 6030 nM for the second.

First: Cc1c(C#Cc2ccc(CCC(=O)O)cc2)ccnc1F
Second: C=CCc1c(C#Cc2ccc(CCC(=O)O)cc2)ccnc1Cl
The EC50 of the first is 2.6-fold lower: 120 nM for the first, 316 nM for the second. The first is the more potent here.

Compared with `O=C(O)CCc1ccc(C#Cc2ccc(Cl)nc2)cc1`, `O=C(O)CCc1ccc(C#Cc2cncs2)cc1` is 5.5-fold higher in EC50: 708 nM for the first, 3890 nM for the second.

Biological target: T2, Free fatty acid receptor 1
Test: Agonist activity at human FFA1 receptor expressed in human 1321N1 cells assessed as calcium mobilization by fluorescence spectrophotometry relative to 10 uM TUG-20
Type: functional, cell-based
Settings: not given
Method in brief: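 Human FFA1 stably expressed in 1321N1 cells kept under G418 selection, 30000–40000 cells/well. After 24 h, washed in Krebs-HEPES pH 7.4 and loaded 1 h at 37 °C with 1.5 μM Oregon Green 488 BAPTA-1/AM. Compound injected at 10-fold concentration at 37 °C; fluorescence ex 485/em 520 nm over 50 × 0.4 s. Efficacy as % of maximal response to 10 μM TUG-20.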

Going from `Cc1ccsc1C#Cc1ccc(CCC(=O)O)cc1` to `O=C(O)CCc1ccc(C#Cc2cccs2)cc1`, the Efficacy falls from 100% to 97%.

First: O=C(O)CCc1ccc(C#Cc2ccccn2)cc1
Second: O=C(O)CCc1ccc(C#Cc2cccnc2Cl)cc1
The Efficacy of the first is higher: 98% for the first, 91% for the second.

Compared with `O=C(O)CCc1ccc(C#Cc2ccnc(-c3ccccc3)c2)cc1`, `Cc1ccccc1-c1cc(C#Cc2ccc(CCC(=O)O)cc2)ccn1` is lower in Efficacy: 97% for the first, 92% for the second.

Compared with `O=C(O)CCc1ccc(C#Cc2ccnc(F)c2)cc1`, `Cc1cc(C#Cc2ccc(CCC(=O)O)cc2)ccn1` is higher in Efficacy: 98% for the first, 102% for the second.

First: COc1nccc(C#Cc2ccc(CCC(=O)O)cc2)n1
Second: O=C(O)CCc1ccc(C#Cc2ccnc(Cl)n2)cc1
The Efficacy of the first is lower: 109% for the first, 131% for the second.

First: O=C(O)CCc1ccc(C#Cc2ccnc(Oc3ccccc3)c2)cc1
Second: COc1cc(C#Cc2ccc(CCC(=O)O)cc2)ccn1
The Efficacy of the first is lower: 94% for the first, 98% for the second.

Compared with `O=C(O)C1CC1c1ccc(C#Cc2cc(Cl)nc(Cl)c2)cc1` (racemic), `Cc1c(C#Cc2ccc(CCC(=O)O)cc2)cc(Cl)nc1Cl` is lower in Efficacy: 96% for the first, 91% for the second.

Going from `Cc1cc(C#Cc2ccc(CCC(=O)O)cc2)nc(Cl)n1` to `Cc1cnc(Cl)nc1C#Cc1ccc(CCC(=O)O)cc1`, the Efficacy rises from 110% to 121%.

First: O=C(O)CCc1ccc(C#Cc2ccnc3cc(Cl)ccc23)cc1
Second: Cc1c(C#Cc2ccc(CCC(=O)O)cc2)ccnc1Cl
The Efficacy of the first is higher: 125% for the first, 101% for the second.

Going from `Cc1ccccc1C#Cc1ccc(CCC(=O)O)cc1` to `Cc1cccc(C#Cc2ccc(CCC(=O)O)cc2)n1`, the Efficacy rises from 102% to 108%.

Going from `O=C(O)CCc1ccc(C#Cc2ncccc2[N+](=O)[O-])cc1` to `O=C(O)CCc1ccc(C#Cc2cccnc2)cc1`, the Efficacy rises from 87% to 96%.

Compared with `Cc1cnc(F)c(C#Cc2ccc(CCC(=O)O)cc2)c1`, `Cc1cnc(F)cc1C#Cc1ccc(CCC(=O)O)cc1` is higher in Efficacy: 98% for the first, 99% for the second.

First: O=C(O)CCc1ccc(C#Cc2ccncc2)cc1
Second: O=C(O)CCc1ccc(C#Cc2ccnc(Cl)c2)cc1
The Efficacy of the first is higher: 100% for the first, 94% for the second.

Compared with `Cc1c(C#Cc2ccc(CCC(=O)O)cc2)ccnc1F`, `C=CCc1c(C#Cc2ccc(CCC(=O)O)cc2)ccnc1Cl` is lower in Efficacy: 101% for the first, 97% for the second.

First: O=C(O)CCc1ccc(C#Cc2ccnc(Cl)c2Cc2ccccc2)cc1
Second: O=C(O)CCc1ccc(C#Cc2ccc(Cl)nc2)cc1
The Efficacy of the first is higher: 101% for the first, 98% for the second.

`O=C(O)CCc1ccc(C#Cc2cncs2)cc1` showed an Efficacy of 99%.
